ChEMBL document CHEMBL1126033, “C-terminal modifications of nonpeptide renin inhibitors: improved oral bioavailability via modification of physicochemical properties” (J Med Chem, 1992)

How the values were obtained:
[1] = Partition coefficient (logD7.4); conditions: octanol/water, pH 7.4
[2] = Average peak plasma drug concentration after iv dose of 0.3 mg/kg in ferrets.; conditions: ferret, plasma
Mustela putorius furo [3] = assay: Average area under curve value dosed at 0.3 mg/kg, iv in ferrets.; conditions: ferret, in vivo
[4] = (§1) Average peak plasma drug concentration after id dose of 10 mg/kg in ferrets(Plasma samples collected from portal blood).; format: ADME, organism-based, Mustela putorius furo; parameters: dose 10 mg/kg, route intraduodenal; conditions: ferret, read-out: Average peak Concn
Method in brief: (§2)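 Fasted male Fitch ferrets (0.4–1.2 kg) under Inactin anesthesia (100–120 mg/kg ip), catheterized in carotid artery, jugular vein, portal vein and trachea. Single 10 mg/kg intraduodenal dose of HCl salt solution. 6 portal and 7 arterial samples taken over 180 min. Plasma drug measured by renin-inhibition bioassay with serial dilution and acetonitrile precipitation. AUC by trapezoidal integration; peak is the mean of each animal's maximum.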

[5] = Bioavailability in ferret; conditions: in vivo
[6] = Partition coefficient (logD6.5); conditions: octanol/water, pH 6.5
Renin [7] = target: T1, Renin (Homo sapiens, UniProt P00797); format: cell-free, Plasma
T1 sequence (P00797 whole entry): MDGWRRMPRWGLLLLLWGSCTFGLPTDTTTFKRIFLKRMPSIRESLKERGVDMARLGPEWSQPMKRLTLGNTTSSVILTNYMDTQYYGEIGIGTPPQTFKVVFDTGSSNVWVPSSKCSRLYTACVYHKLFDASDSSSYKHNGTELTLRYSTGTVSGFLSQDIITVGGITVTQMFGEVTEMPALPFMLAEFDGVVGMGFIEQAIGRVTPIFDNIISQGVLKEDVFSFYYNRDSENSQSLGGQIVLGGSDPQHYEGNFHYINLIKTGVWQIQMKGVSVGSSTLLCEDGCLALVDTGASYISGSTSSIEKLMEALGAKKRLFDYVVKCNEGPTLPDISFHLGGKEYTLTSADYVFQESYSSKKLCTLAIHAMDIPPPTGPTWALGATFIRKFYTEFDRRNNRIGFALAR

[8] = Average peak plasma drug concentration after id dose of 10 mg/kg in ferrets(Plasma samples collected from arterial blood).; conditions: ferret, plasma (from arterial blood)
Mustela putorius furo [9] = assay: (§3) Average area under curve value dosed at 10 mg/kg, id in ferrets.; conditions: ferret, in vivo, other
[10] = Inhibitory activity against monkey plasma at pH 7.4; conditions: Cercopithecidae
[11] = target: T2, Cathepsin G (Homo sapiens) (UniProt P08311); assay: Inhibitory activity against human cathepsin G at a concentration of 1 x 10e-5 M
T2 sequence (whole entry): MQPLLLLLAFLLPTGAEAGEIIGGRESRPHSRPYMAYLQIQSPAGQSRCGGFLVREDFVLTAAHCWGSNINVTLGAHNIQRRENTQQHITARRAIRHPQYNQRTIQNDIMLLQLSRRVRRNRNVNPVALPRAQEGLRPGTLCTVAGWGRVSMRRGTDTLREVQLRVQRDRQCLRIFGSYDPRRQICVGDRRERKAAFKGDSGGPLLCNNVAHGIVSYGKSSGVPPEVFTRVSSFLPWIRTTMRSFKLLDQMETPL
Method in brief: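 Human leukocyte cathepsin G, assayed with N-succinyl-Ala-Ala-Pro-Phe-4-nitroanilide substrate.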

Cathepsin D (Bos taurus) = target: T3, Cathepsin D (Bos taurus) (UniProt P80209); assay: Inhibitory activity against bovine cathepsin D at a concentration of 1 x 10e-5 M
T3 sequence (whole entry): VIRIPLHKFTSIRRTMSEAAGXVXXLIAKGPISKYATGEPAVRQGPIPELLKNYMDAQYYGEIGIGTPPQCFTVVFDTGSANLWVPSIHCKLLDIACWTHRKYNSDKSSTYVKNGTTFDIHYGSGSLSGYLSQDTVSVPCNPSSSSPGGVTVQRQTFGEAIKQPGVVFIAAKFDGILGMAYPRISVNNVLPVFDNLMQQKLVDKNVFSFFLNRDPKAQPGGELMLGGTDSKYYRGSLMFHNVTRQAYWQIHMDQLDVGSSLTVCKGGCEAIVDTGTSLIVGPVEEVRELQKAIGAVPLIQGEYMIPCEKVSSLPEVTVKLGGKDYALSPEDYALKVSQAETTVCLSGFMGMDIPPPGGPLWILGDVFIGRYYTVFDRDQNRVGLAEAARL

[12] = target: Cathepsin D (Homo sapiens) (UniProt P07339); assay: Inhibitory activity against human cathepsin D at a concentration of 1 x 10e-5 M
Method in brief: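 Human spleen cathepsin D, purified by hemoglobin affinity chromatography and assayed with hemoglobin substrate.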

[13] = target: T4, Gastricsin (Homo sapiens) (UniProt P20142); assay: Inhibitory activity against human Gastricsin at a concentration of 1 x 10e-5 M
T4 sequence (whole entry): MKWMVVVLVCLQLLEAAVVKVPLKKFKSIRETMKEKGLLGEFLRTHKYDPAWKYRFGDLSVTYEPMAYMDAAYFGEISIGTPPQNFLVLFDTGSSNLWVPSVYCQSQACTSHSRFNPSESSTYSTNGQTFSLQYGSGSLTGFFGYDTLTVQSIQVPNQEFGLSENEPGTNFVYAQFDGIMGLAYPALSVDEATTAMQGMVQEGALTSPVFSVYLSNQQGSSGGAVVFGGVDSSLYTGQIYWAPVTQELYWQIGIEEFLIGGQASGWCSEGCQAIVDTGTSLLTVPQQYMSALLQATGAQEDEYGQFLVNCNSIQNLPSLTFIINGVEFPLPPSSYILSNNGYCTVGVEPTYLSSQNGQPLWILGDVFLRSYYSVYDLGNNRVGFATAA

[14] = as §1; conditions: ferret, plasma (from portal blood)
Mustela putorius furo [15] = assay: as §3; format: ADME, organism-based; parameters: dose 10 mg/kg, route intraduodenal; conditions: ferret, in vivo, other; method in brief: as §2
[16] = Bioavailability in monkey (i.d. dosing); format: ADME, organism-based; conditions: in vivo
Method in brief: (§4)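 Male cynomolgus monkeys (3–5 kg) salt-depleted with furosemide 5 mg/kg po on days 7 and 1 plus a low-salt diet. Fasted, pentobarbital anesthesia. Intraduodenal dose of 10 mg/kg as HCl salt solution. Portal and systemic plasma drug levels measured by bioassay. Bioavailability = dose-normalized AUCid/AUCiv ×100 (trapezoidal integration; iv fit biexponential), mean ± SEM.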

Renin [17] = target: T1, Renin; assay: In vitro activity against human renin (pH 6.0)
Pepsin A (Sus scrofa) = Pepsin A (Sus scrofa) (UniProt P00791); assay: Inhibitory activity against porcine pepsin at a concentration of 1 x 10e-5 M
[18] = Bioavailability in monkey (dose 10 mg/kg i.d.); format: ADME, organism-based; conditions: primates, in vivo; method in brief: as §4

Chain of Cathepsin D (Homo sapiens) (P07339 65-162 limits assumed): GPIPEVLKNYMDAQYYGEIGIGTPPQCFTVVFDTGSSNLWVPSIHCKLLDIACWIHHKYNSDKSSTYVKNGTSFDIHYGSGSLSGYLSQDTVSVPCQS
Chain of Cathepsin D (Homo sapiens) (P07339 169-412 limits assumed): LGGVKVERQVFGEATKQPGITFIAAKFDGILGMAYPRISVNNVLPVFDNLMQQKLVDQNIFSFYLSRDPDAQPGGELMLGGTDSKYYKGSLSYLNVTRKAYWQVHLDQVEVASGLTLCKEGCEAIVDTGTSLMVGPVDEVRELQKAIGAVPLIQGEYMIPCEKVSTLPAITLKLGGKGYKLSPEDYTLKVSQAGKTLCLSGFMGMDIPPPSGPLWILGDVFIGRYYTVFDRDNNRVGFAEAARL
Chain of Pepsin A (Sus scrofa) (P00791 60-385 limits assumed): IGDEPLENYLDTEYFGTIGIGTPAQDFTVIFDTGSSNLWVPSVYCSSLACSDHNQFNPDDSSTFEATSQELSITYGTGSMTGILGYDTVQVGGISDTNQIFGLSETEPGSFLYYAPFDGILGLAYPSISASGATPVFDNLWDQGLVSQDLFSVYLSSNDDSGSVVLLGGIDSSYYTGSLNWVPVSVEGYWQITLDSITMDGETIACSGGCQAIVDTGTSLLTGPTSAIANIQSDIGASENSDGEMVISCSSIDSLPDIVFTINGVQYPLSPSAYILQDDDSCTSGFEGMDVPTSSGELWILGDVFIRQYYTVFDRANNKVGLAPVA

SMILES | logD [1] | Cmax [2] [ng/mL] | Average AUC (Mustela putorius furo [3]) [ng·h/mL] | bioavailability [5] [%] | logD [6] | IC50 (Renin [7]) [nM] | Cmax [8] [ng/mL] | Cmax [14] [ng/mL] | bioavailability [18] [%] | further results
CCCC[C@H](O[C@@H](Cc1ccccc1)C(=O)N1CCC(OCOC)CC1)C(=O)N[C@@H](CC1CCCCC1)[C@@H](O)C[C@H](C(=O)NCCCn1ccnc1)C(C)C | 4 | 3390 | 410 | 25 | 4 | 3 | 2790 | – | – | Cmax [4]: 2420 ng/mL; Average AUC (Mustela putorius furo [9]): 3380 ng·h/mL
CCCC[C@H](O[C@@H](Cc1ccccc1)C(=O)N1CCC(OCOC)CC1)C(=O)N[C@@H](CC1CCCCC1)[C@@H](O)C[C@H](C(=O)NCCCN1CCOCC1)C(C)C | 4.3 | 2110 | 588 | 28 | 3.3 | 2.8 | 4830 | 6010 | – | IC50 [10]: 1.5 nM; inhibition [11]: 0%; inhibition (Cathepsin D (Bos taurus)): 3%; inhibition [12]: 6%; inhibition [13]: 11%; Avg AUC, (Mustela putorius furo [15]): 391 µg/min/mL; bioavailability ([16]; primates): 16%; IC50 (Renin [17]): 2.4 nM; inhibition (Pepsin A (Sus scrofa)): 13%
CCCC[C@H](N[C@@H](Cc1ccccc1)C(=O)N1CCC(OCOC)CC1)C(=O)N[C@@H](CC1CCCCC1)[C@@H](O)C[C@H](NC(=O)OCCN(C)C)C(C)C | 4.6 | 930 | 245 | 62 | 3.8 | 12 | 2070 | 5250 | – | Average AUC (Mustela putorius furo [9]): 5050 ng·h/mL; IC50 (Renin [17]): 1.5 nM
COc1ccc(C[C@H](NC(=O)CC(C)(C)N)C(=O)N[C@@H](Cc2cnc[nH]2)C(=O)N[C@@H](CC2CCCCC2)[C@@H](O)[C@@H](O)CC(C)C)cc1 | – | – | – | – | – | – | – | – | – | bioavailability ([16]; cercopithecidae): 1.7%
CCCC[C@H](O[C@@H](Cc1ccccc1)C(=O)N1CCC(OCOC)CC1)C(=O)N[C@@H](CC1CCCCC1)[C@@H](O)[C@@H](O)CC(C)C | 4.8 | – | – | – | 4.8 | – | – | – | 2.5 | –
CCCC[C@H](N[C@@H](Cc1ccccc1)C(=O)N1CCC(OCOC)CC1)C(=O)N[C@@H](CC1CCCCC1)[C@@H](O)[C@@H](O)CC(C)C | – | – | – | – | – | – | – | – | 2.9 | –
CCCCNC(=O)[C@@H](C[C@H](O)[C@H](CC1CCCCC1)NC(=O)[C@H](CCCC)O[C@@H](Cc1ccccc1)C(=O)N1CCC(OCOC)CC1)C(C)C | 4.7 | – | – | – | 4.7 | – | – | – | 2.5 | –
CCCC[C@H](O[C@@H](Cc1ccccc1)C(=O)N1CCC(OCOC)CC1)C(=O)N[C@@H](CC1CCCCC1)[C@@H](O)C[C@H](NC(=O)OCCN1CCOCC1)C(C)C | 3.7 | 920 | 258 | 70 | 3.6 | 7.5 | 2840 | 5010 | – | Avg AUC, (Mustela putorius furo [15]): 363 µg/min/mL
